Data set [1] is described as follows: Half life of the compound in PBS buffer at pH 7.4 at 50 uM by HPLC analysis. The data set is classed as physicochemical. The gist of the method: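 Compound at 50 µM in PBS pH 7.4, incubated at 37 °C. Aliquots were drawn at 0, 1, 3, 6, 12, 24, 48 and 96 h and analysed by C18 reverse-phase HPLC with an acetonitrile/0.1% formic acid gradient, detected by UV at 340 nm.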

Data set [2] can be described thus: Half life of the compound in DMEM cell-free cell culture medium at 50 uM by HPLC analysis. Type of data set: physicochemical. The gist of the method: (§1)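 Conjugates diluted from a 10 mM DMSO stock to 50 µM final in cell-free culture medium (DMEM with 10% FBS), held at 37 °C. Samples were taken at 0, 1, 3, 6, 12, 24, 48 and 96 h, vortexed, and run on C18 reverse-phase HPLC with an acetonitrile/0.1% formic acid gradient at 1 mL/min, detected by UV at 340 nm.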

Data set [3] relates to HCT-116. In words: Cytotoxicity against human HCT116 cells at 1 to 100 uM after 12 hrs by MTT assay. Type of data set: functional, cell-based. The gist of the method:
(§2)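 MCF-7 or HCT116 cells were seeded at 5×10^3 per well in DMEM with 10% FBS and grown 1 day at 37 °C, 5% CO2. Compounds in 1% DMSO were added at 1, 5, 10, 50, 100 or 250 µM. Viability was read by MTT after 12 h; each assay was done three times.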
A general note: Tetrazolium dyes change colour on reduction, which living cells bring about.

For data set [4], the system named is MCF7. Kind of data set: Cytotoxicity against human MCF7 cells at 1 to 100 uM after 12 hrs by MTT assay. Type of data set: functional, cell-based. The gist of the method: as §2
Data set [5] in a line: Metabolic stability in human HCT116 cells assessed as compound remaining at 30 uM after 1 hr by HPLC analysis. Type of data set: ADME, cell-based, HCT-116. Conditions: read-out: Stability. The gist of the method:
(§3)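 MCF-7 or HCT116 cells were seeded at 2×10^5 per well and grown 24 h at 37 °C, 5% CO2, then given 30 µM conjugate. At 1, 3, 6 and 12 h cells were PBS-washed, trypsinized, sonicated and filtered. Lysates were run on C18 HPLC (UV 340 nm). Each species is reported as a percentage of integrated peak area; peaks were identified by MALDI-TOF MS.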

Data set [6] concerns MCF7. Kind of data set: Drug metabolism in human MCF7 cells assessed as quercetin-glucuronide level at 30 uM after 1 hr by HPLC analysis. Conditions: mcf7, 1 h. Type of data set: ADME, cell-based. The gist of the method: as §3
Data set [7] has as its system HCT-116. In words: Drug metabolism in human HCT116 cells assessed as methyl quercetin level at 30 uM after 3 hrs by HPLC analysis. Type of data set: ADME, cell-based. Conditions: hct-116, 3 h. In short, it runs like this: as §3
Data set [8] concerns HCT-116. Kind of data set: Drug metabolism in human HCT116 cells assessed as methyl quercetin level at 30 uM after 12 hrs by HPLC analysis. The data set is classed as ADME, cell-based. Conditions: hct-116, 12 h. In short, it runs like this: as §3
In data set [9] the test system is MCF7. In words: Drug metabolism in human MCF7 cells assessed as methyl quercetin level at 30 uM after 1 hr by HPLC analysis. The data set is classed as ADME, cell-based. As to conditions: mcf7, 1 h. The gist of the method: as §3
Data set [10] in a line: Metabolic stability in human MCF7 cells assessed as compound remaining at 30 uM after 3 hrs by HPLC analysis. Type of data set: ADME, cell-based. Conditions: read-out: Stability. In short, it runs like this: as §3
In data set [11] the test system is MCF7. Kind of data set: Drug metabolism in human MCF7 cells assessed as quercetin-glucuronide level at 30 uM after 12 hrs by HPLC analysis. Type of data set: ADME, cell-based. Conditions: mcf7, 12 h. The gist of the method:
as §3

A short description of data set [12]: Metabolic stability in human HCT116 cells assessed as compound remaining at 30 uM after 6 hrs by HPLC analysis. The data set is classed as ADME, cell-based, HCT-116. As to conditions: read-out: Stability. In short, it runs like this: as §3
Data set [13] is described as follows: Metabolic stability in human MCF7 cells assessed as compound remaining at 30 uM after 1 hr by HPLC analysis. Type of data set: ADME, cell-based. As to conditions: read-out: Stability. The gist of the method: as §3
For data set [14], the system named is MCF7. In words: Drug metabolism in human MCF7 cells assessed as quercetin sulfate level at 30 uM after 3 hrs by HPLC analysis. Type of data set: ADME, cell-based. Conditions: mcf7, 3 h. In short, it runs like this: as §3
The subject of data set [15] is MCF7. In words: Drug metabolism in human MCF7 cells assessed as quercetin sulfate level at 30 uM after 12 hrs by HPLC analysis. Type of data set: ADME, cell-based. Conditions: mcf7, 12 h. In short, it runs like this: as §3
Data set [16] has as its system MCF7. In words: Drug metabolism in human MCF7 cells assessed as quercetin sulfate level at 30 uM after 1 hr by HPLC analysis. Type of data set: ADME, cell-based. Conditions: mcf7, 1 h. The gist of the method:
as §3

The subject of data set [17] is HCT-116. Kind of data set: Drug metabolism in human HCT116 cells assessed as methyl quercetin level at 30 uM after 6 hrs by HPLC analysis. Conditions: hct-116, 6 h. The data set is classed as ADME, cell-based. In short, it runs like this:
as §3

The subject of data set [18] is HCT-116. Kind of data set: Drug metabolism in human HCT116 cells assessed as quercetin-glucuronide level at 30 uM after 3 hrs by HPLC analysis. The data set is classed as ADME, cell-based. Conditions: hct-116, 3 h. The gist of the method: as §3
Data set [19] can be described thus: Metabolic stability in human HCT116 cells assessed as compound remaining at 30 uM after 3 hrs by HPLC analysis. Type of data set: ADME, cell-based, HCT-116. Conditions: read-out: Stability. In short, it runs like this: as §3
The subject of data set [20] is HCT-116. Kind of data set: Drug metabolism in human HCT116 cells assessed as quercetin-glucuronide level at 30 uM after 6 hrs by HPLC analysis. As to conditions: hct-116, 6 h. The data set is classed as ADME, cell-based. The gist of the method: as §3
Data set [21] concerns MCF7. In words: Drug metabolism in human MCF7 cells assessed as methyl quercetin level at 30 uM after 12 hrs by HPLC analysis. The data set is classed as ADME, cell-based. Conditions: mcf7, 12 h. The gist of the method:
as §3

The nature of data set [22]: Metabolic stability in human HCT116 cells assessed as compound remaining at 30 uM after 12 hrs by HPLC analysis. Type of data set: ADME, cell-based, HCT-116. As to conditions: read-out: Stability. In short, it runs like this:
as §3

For data set [23], the system named is HCT-116. In words: Drug metabolism in human HCT116 cells assessed as quercetin sulfate level at 30 uM after 1 hr by HPLC analysis. The data set is classed as ADME, cell-based. Conditions: hct-116, 1 h. In short, it runs like this: as §3
The subject of data set [24] is HCT-116. Kind of data set: Drug metabolism in human HCT116 cells assessed as quercetin-glucuronide level at 30 uM after 12 hrs by HPLC analysis. The data set is classed as ADME, cell-based. Conditions: hct-116, 12 h. The gist of the method: as §3
Data set [25] is described as follows: Metabolic stability in human MCF7 cells assessed as compound remaining at 30 uM after 6 hrs by HPLC analysis. The data set is classed as ADME, cell-based. As to conditions: read-out: Stability. The gist of the method:
as §3

Data set [26] in a line: Drug degradation in DMEM cell-free cell culture medium assessed as formation of quercetin at 50 uM after 1 hr by HPLC analysis. The data set is classed as physicochemical. The gist of the method: as §1
For data set [27], the system named is MCF7. In words: Metabolic stability in human MCF7 cells assessed as compound remaining at 30 uM after 12 hrs by HPLC analysis. The data set is classed as ADME, cell-based. Conditions: mcf7, 12 h. The gist of the method: as §3
The nature of data set [28]: Solubility of the compound in PBS buffer at 0.5 to 300 uM. Type of data set: physicochemical. In short, it runs like this:
(§4)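 DMSO stocks ([…]–10 mM) were serially diluted into PBS pH 7.4 or DMEM with 10% FBS to final 0.5, 5, 25, 50, 100, 200 µM (2% DMSO) and 300 µM (3% DMSO). Solubility was judged by forward light scattering in a laser nephelometer.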

Data set [29] has as its system HCT-116. In words: Drug metabolism in human HCT116 cells assessed as methyl quercetin level at 30 uM after 1 hr by HPLC analysis. Conditions: hct-116, 1 h. Type of data set: ADME, cell-based. The gist of the method: as §3
Data set [30] in a line: Solubility of the compound in DMEM cell-free cell culture medium up to 100 uM. Type of data set: physicochemical. The gist of the method:
as §4

The subject of data set [31] is MCF7. Kind of data set: Drug metabolism in human MCF7 cells assessed as quercetin level at 30 uM after 12 hrs by HPLC analysis. Type of data set: ADME, cell-based. As to conditions: mcf7, 12 h. The gist of the method:
as §3

Each structure is given as a SMILES string. Active and inactive are the calls of the source. The rule behind the calls is not given here.

For orientation: half-life means the time in which the quantity being followed falls by half. Read a high half-life as slow decline. For `O=c1c(O)c(-c2ccc(O)c(O)c2)oc2cc(O)cc(O)c12` [QUERCETIN], the figures for the half-life at 50 µM in [1] and in data set [2] were 600 min and below 30 min, respectively. The result with HCT-116 [3] and with MCF7 [4] was Active.
In the case of `CC(C)OC(=O)OCOc1cc(O)c2c(=O)c(O)c(-c3ccc(O)c(O)c3)oc2c1`, the results for the remaining at 1 h, 30 µM in data set [5] and in data set [13] were 65% and 51%, respectively. In addition, the Stability result in the data set on MCF7 [6], with HCT-116 [7], in the data set with HCT-116 [8], in the data set with MCF7 [9], with MCF7 [11] and with MCF7 [14] was “Stable” each time. Besides, the Stability result in the data set with MCF7 [15], with MCF7 [16], in the data set with HCT-116 [17], in the data set with HCT-116 [18], in the data set on HCT-116 [20] and in the data set on MCF7 [21] was “Stable” throughout. Moreover, the Stability entry in the data set on HCT-116 [23], in the data set on HCT-116 [24], with MCF7 [27], with HCT-116 [29] and with MCF7 [31] was “Stable” each time. Also, the remaining at 3 h, 30 µM in data set [10] came out at 6%; in data set [19], 34%. In addition, the remaining at 6 h, 30 µM was found to be 18% in [12] and 2% in [25]. The half-life at 50 µM in [1] is above 5760 min; in [2] it was 60 min. Besides, the outcome in the data set on HCT-116 [3] and in the data set on MCF7 [4] was Active. For the same molecule, the remaining at 12 h, 30 µM in [22] is 12%. The Drug degradation entry in [26] is “Active”. Moreover, the solubility entry in data set [28] is recorded as “Insoluble”; in data set [30], “soluble”.

The values above are taken from ChEMBL document CHEMBL2396515, “Quercetin-POC conjugates: Differential stability and bioactivity profiles between breast cancer (MCF-7) and colorectal carcinoma (HCT116) cell lines” (Bioorg Med Chem, 2013).
